Data on ten compounds can be found in ChEMBL document CHEMBL1123166, “Design and synthesis of 2-(arylamino)-4(3H)-quinazolinones as novel inhibitors of rat lens aldose reductase” (J Med Chem, 1986).

For one test, the target named is Aldo-keto reductase family 1 member B1 (Rattus norvegicus) (UniProt P07943). The test is described as follows: Compound was tested for its ability to inhibit crude aldose reductase obtained from rat lens at 100 uM concentration. The gist of the method:
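Crude enzyme prepared from rat lens. Reaction at pH 6.2 in 0.1 M phosphate buffer with 0.104 mM NADPH and 1.5 mM DL-glyceraldehyde as substrate. NADPH consumption followed at 340 nm against a blank lacking substrate. Percent inhibition from rate versus substrate-only control. IC50 from linear regression of log dose-response using at least three concentrations, three replicates each, for compounds exceeding 50% inhibition at 100 μM.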
As to `COc1cc2nc(NCc3ccccc3)nc(O)c2cc1OC`, the inhibition was determined as 22.4%.
Same read-out and setting: the result for `Oc1nc(NCc2ccccc2)nc2ccccc12` reads 3.9%; that for `COc1cc2nc(Nc3ccccc3)nc(O)c2cc1OC`, 17.4%; that for `Oc1nc(Nc2ccccc2)nc2ccccc12`, 5.9%.
On the same count and under the same terms, the result for `O=S(=O)(O)c1ccc(Nc2nc(O)c3ccccc3n2)cc1` reads 42.6%.

For the next test, the target named is Aldo-keto reductase family 1 member B1 (Rattus norvegicus, UniProt P07943). Kind of test: Compound was tested for its ability to inhibit crude aldose reductase obtained from rat lens.
Regarding `O=C(O)c1ccc(Nc2nc3ccccc3c(=O)[nH]2)cc1O`, the 50% inhibitory concentration (IC50) was 57 µM.
Still for that read-out and setting: the result for `COc1cc2nc(Nc3ccc(C(=O)O)cc3)[nH]c(=O)c2cc1OC` reads 34 µM; that for `O=c1[nH]c(Nc2ccc(O)cc2)nc2ccccc12`, 75 µM; that for `O=C(O)c1ccc(Nc2nc3ccccc3c(=O)[nH]2)cc1`, 50 µM.
Regarding `Cc1nc2ccccc2c(=O)n1-c1ccc(C(=O)O)cc1`, the IC50 came to 214 µM. This IC50 is about 4.3-fold higher than that of the compound before.

What is called inhibition is the relative decrease from the control value, in per cent. A lower inhibition goes with a response near the control. The IC50 is the midpoint of a concentration-inhibition curve.
